Assay outcomes from PubChem.
GPR7 antagonist – antagonists of human GPR7 (neuropeptides B/W receptor 1); actives 1.1% (n = 290,000); inhibition, % at 4.4 µM; GPR7-expressing cells, fluorescence antagonist assay; in the data active means inhibition above about 16%, passing the limit was not always enough;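 further: cells stimulated with the agonist NPW; 0% = agonist with vehicle and 100% = vehicle without agonist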
OX1R antag-1 – blocks the human orexin 1 receptor. CHO/OX1R cells, Fluo-8 calcium fluorescence, orexin A. actives 0.43% (n = 330,000). inhibition, % at 5 µM. O43613. AID 434989;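 active means inhibition above its plate's threshold, mean inhibition of all tested compounds on the plate plus 3 SD, cut at about 37% in these data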;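 further: 0% = orexin A challenge wells and 100% = SB-334867-A antagonist wells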
Target sequence (O43613 whole entry, looked up): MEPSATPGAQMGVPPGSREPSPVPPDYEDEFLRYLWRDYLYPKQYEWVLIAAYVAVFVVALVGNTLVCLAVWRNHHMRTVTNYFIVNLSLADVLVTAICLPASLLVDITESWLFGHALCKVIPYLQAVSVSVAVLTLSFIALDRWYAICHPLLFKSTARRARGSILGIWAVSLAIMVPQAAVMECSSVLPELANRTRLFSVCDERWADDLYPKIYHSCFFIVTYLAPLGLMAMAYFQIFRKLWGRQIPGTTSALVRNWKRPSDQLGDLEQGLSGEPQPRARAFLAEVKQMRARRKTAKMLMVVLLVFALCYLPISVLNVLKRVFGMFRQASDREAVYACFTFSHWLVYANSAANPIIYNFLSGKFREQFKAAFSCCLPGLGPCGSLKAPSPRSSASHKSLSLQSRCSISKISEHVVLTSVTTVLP
OX1R antag-2 – OX1R (human) antagonism; O43613; actives 1.8% (n = 330,000); inhibition, % at 6.6 µM; OX1R-expressing cells, FRET antagonist read-out; in the data active means inhibition mostly above about 38%, no sharp cut-off; inactive means mostly below about 40%;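 further: 0% = agonist challenge alone and 100% = reference antagonist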
GalR3 antag – human GalR3 antagonism; O60755; AID 651719; actives 0.44% (n = 360,000); HEK293 GalR3-CNG cAMP membrane potential fluorescence; galR3 body fused to GalR1 C-terminus; inhibition, % at 3 µM;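 active means inhibition above the screen-wide average plus 3 SD, cut at about 13% in these data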;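 further: forskolin and galanin both at EC90 stimulate the cells; cAMP rise reported by CNG channel membrane potential dye signal; 0% = forskolin plus galanin with DMSO and 100% = forskolin alone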
CHO parental Ca – signal in parental CHO cells, OX1R antagonist counter-screen | inhibition, % at 5.6 µM | actives 0.63% (n = 330,000) | parental CHO-K1, ATP-induced calcium, Fluo-8 fluorescence | AID 463079;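 active means inhibition above that plate's mean sample inhibition plus 3 SD, cut at about 26% in these data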;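 further: 0% = ATP-challenged DMSO wells and 100% = DMSO wells without ATP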
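Test system: untransfected parental CHO cell line; also added: ATP stimulus; dosing: 5.6 µM, single dose; signal: calcium-sensitive Fluo-8 fluorescence; measure: percent inhibition of ATP-evoked calcium rise, normalized to controls; benchmarks: low control ATP plus DMSO, high control DMSO only; replication: one well per compound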
* marks the source's active call; other numbers are inactive results. Hits are enriched below; roughly 3.1% of the tested compounds scored in any of these assays.

Screening O=C(/C=C/c1ccc([N+](=O)[O-])cc1)OCC(=O)N1CCOCC1 returned OX1R antag-1 4, OX1R antag-2 70*, GalR3 antag -2 and CHO parental Ca 0.
Cc1c(C=O)c(=O)n(-c2ccccc2)n1-c1ccccc1 was read as GPR7 antagonist 20*, OX1R antag-1 -14, OX1R antag-2 38, GalR3 antag -3 and CHO parental Ca 4.
Screening Cc1cccc(C)c1-n1c(SCC(=O)N2CC(=O)Nc3ccccc32)nc2ccccc2c1=O returned GPR7 antagonist 16, OX1R antag-1 -19, OX1R antag-2 4, GalR3 antag -5 and CHO parental Ca -26.
`COC(=O)CCCC1=CC2=CC(=O)C(C)(OC(=O)c3cccs3)C(=O)C2=CN1CCCOC(C)C` (centres undefined) gave OX1R antag-1 -24, OX1R antag-2 63*, GalR3 antag 1 and CHO parental Ca -13.
Screening O=C(Cn1cnc2cc([N+](=O)[O-])ccc2c1=O)N(Cc1ccccc1)C1CCS(=O)(=O)C1 (centres undefined) returned GPR7 antagonist 3, OX1R antag-1 -22, OX1R antag-2 49, GalR3 antag 1 and CHO parental Ca -16.
For COC(=O)[C@]12C[C@H](CC(=O)N3CCCCC3)C(=O)N(CCC3=CCCCC3)C1=C[C@H](COCc1ccccc1)O[C@@H]2C the results were GalR3 antag -7.
Cc1cc(C)cc(-n2ncc3c2CCCC3NC(=O)C2(C(N)=O)CC2)c1 (centres undefined) was read as GPR7 antagonist 0, OX1R antag-1 2, OX1R antag-2 12, GalR3 antag -5 and CHO parental Ca 5.
For CCOC(=O)C1=CCN(S(=O)(=O)c2ccc(C)cc2)C1c1cccc(Cl)c1 (centres undefined) the results were GalR3 antag -3.
`CC(=O)Nc1ccc(S(=O)(=O)NC2=C(N3CCN(C)CC3)C(=O)c3ccccc3C2=O)cc1` gave GPR7 antagonist -3, OX1R antag-1 -7, OX1R antag-2 68*, GalR3 antag -1 and CHO parental Ca -8.
Screening COc1ccc(N2CCN(C(=O)c3ccc(CNS(=O)(=O)c4ccc(C)cc4)cc3)CC2)cc1 returned GPR7 antagonist 7, OX1R antag-1 -18, OX1R antag-2 8, GalR3 antag -2 and CHO parental Ca 9.
`Cc1ccc(S(=O)(=O)N2CCN(C(=O)COC(=O)CCOc3cc(C)ccc3C)CC2)cc1` gave OX1R antag-1 1, OX1R antag-2 22, GalR3 antag -7 and CHO parental Ca 58*.
`COc1cc(Cl)c(NC2=CC(=O)C(=O)c3ccccc32)c(OC)c1` gave OX1R antag-1 -9, OX1R antag-2 33*, GalR3 antag -3 and CHO parental Ca -17.
Screening O=C(CSc1ccc(-c2cccc([N+](=O)[O-])c2)nn1)N1CCCCCC1 returned GPR7 antagonist 1, OX1R antag-1 -29, OX1R antag-2 17, GalR3 antag 2 and CHO parental Ca -17.
Screening COCC(C)NC(=O)c1cc2cccc([N+](=O)[O-])c2[nH]1 (centres undefined) returned GPR7 antagonist -4, OX1R antag-1 -33, OX1R antag-2 35, GalR3 antag -2 and CHO parental Ca -16.
`c1ccc(-c2nc(NC3CCCC3)c3ccccc3n2)cc1` gave GPR7 antagonist 0, OX1R antag-1 -44, OX1R antag-2 49*, GalR3 antag -2 and CHO parental Ca -21.
For COc1ccc(NCc2cc3cc(OC)ccc3[nH]c2=O)cc1 the results were GPR7 antagonist -2, OX1R antag-1 -34, OX1R antag-2 47*, GalR3 antag -6 and CHO parental Ca -22.
Screening Cc1cnc2nc(-c3ccccc3)ccc2c1 returned GalR3 antag -9.
Screening Cc1c(C(=O)Nc2ccc3nc(N4CCOCC4)sc3c2)oc2ccccc12 returned OX1R antag-1 -11, OX1R antag-2 26, GalR3 antag -5 and CHO parental Ca -21.
Screening COCCNC(=O)C1CCCN(C(=O)COCc2ccccc2)CC1 (centres undefined) returned GalR3 antag -7.
For O=C(c1cccc([N+](=O)[O-])c1)c1ccc2c(c1)C(=O)NC2=O the results were GPR7 antagonist -3, OX1R antag-1 -1, OX1R antag-2 54*, GalR3 antag -2 and CHO parental Ca 10.
`CCN(c1ccccc1)S(=O)(=O)c1ccc(F)cc1` gave GPR7 antagonist -19, OX1R antag-1 -1, OX1R antag-2 5, GalR3 antag -6 and CHO parental Ca -10.
Cc1noc(C)c1S(=O)(=O)N(C)C[C@@H]1OCc2cnnn2CCCC(=O)N([C@@H](C)CO)C[C@@H]1C was read as GalR3 antag 2.
For CC(C)[C@H](NC(=O)c1ccco1)C(=O)N1CCC[C@H]1C(=O)NCc1ccccc1 the results were GalR3 antag -2.
`COc1ccc(N(C)C(=O)CCS(=O)(=O)c2cccc3nonc23)c(OC)c1` gave GPR7 antagonist 4, OX1R antag-1 -20, OX1R antag-2 61*, GalR3 antag -5 and CHO parental Ca 1.
Screening O=C(NCc1csc2ccccc12)Nc1cc(Cl)cc(Cl)c1 returned GPR7 antagonist -12, OX1R antag-1 5, OX1R antag-2 52*, GalR3 antag 1 and CHO parental Ca 5.
O=C(Cc1c[nH]c2ccccc12)Nc1ccc(Nc2cccnc2)c(-c2ccc(Cl)c(Cl)c2)c1 was read as GalR3 antag -5.
For CCCS(=O)(=O)NC(=O)C1(C)CCN(C(=O)c2ccc(C#N)cc2)C1 (centres undefined) the results were GalR3 antag 2.
Screening CC(OC(=O)c1cc2sccc2n1C)C(=O)NCc1ccc(F)cc1 (centres undefined) returned GPR7 antagonist 0, OX1R antag-1 -20, OX1R antag-2 20, GalR3 antag -3 and CHO parental Ca 37*.
CCc1nc2ccc(C(=O)Nc3cc(-c4ccccc4)ccc3OC)cn2c1N(C)Cc1nccs1 was read as GalR3 antag -5.
For CC(C)(C)c1ccc(NC(=O)COc2ccc(-n3ccnc3)cc2)cc1 the results were GPR7 antagonist 2, OX1R antag-1 62*, OX1R antag-2 38, GalR3 antag -6 and CHO parental Ca 44*.
Screening Nc1ccc2c(c1)-c1ccc(F)cc1C2=O returned GalR3 antag -2.
`CC(=O)c1ccc(S(=O)(=O)N2CCN(c3ccnc4cc(Cl)ccc34)CC2)cc1` gave GalR3 antag -8.
`O=C(C1CC1)N1CCc2cc(S(=O)(=O)NCCCN3CCCCC3)ccc21` gave GPR7 antagonist -11, OX1R antag-1 -17, OX1R antag-2 13, GalR3 antag 2 and CHO parental Ca -19.
For O=C(CSc1nc(-c2ccccc2)c(-c2ccccc2)[nH]1)Nc1ccc2c(c1)OCO2 the results were GPR7 antagonist -11, OX1R antag-1 5, OX1R antag-2 50*, GalR3 antag -4 and CHO parental Ca -16.
